# According to ChEMBL document CHEMBL3779819, “Design, synthesis and biological evaluation of LBM-A5 derivatives as potent P-glycoprotein-mediated multidrug resistance inhibitors” (Bioorg Med Chem, 2016):
# Where a name gives a salt, the structure may show the parent alone.
# Tests used:
# Assay type in all cases: cell-based
# K562/A02 [1] = assay: Reversal of P-gp-mediated resistance to adriamycin in human K562/A02 cells assessed as reduction in adriamycin IC50 at 5 uM after 48 hrs by MTT assay relative to control
# Outline: (§1)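 K562/A02 cells in RPMI 1640 with 10% FBS, seeded and grown 24 h. Cells given a series of ADM concentrations with or without modulator at 5 μM for 48 h at 37 °C. MTT added for 4 h, A570 read. ADM IC50 from dose–response curves. RF = IC50 without modulator / IC50 with modulator. Triplicates, three independent repeats.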
# K562 = assay: Cytotoxicity against human K562 cells assessed as cell viability after 48 hrs by MTT assay; conditions: K562, 48 h
# Outline: (§2)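 K562 and ADM-resistant, P-gp-overexpressing K562/A02 cells seeded at 1~2×10^4 per well, grown 24 h, then given graded compound doses in medium. Exposure 48 h, 37 °C, 5% CO2. MTT added for a further 4 h, absorbance read at 570 nm. IC50 taken from dose–response curves. Each experiment run three times.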
# [2] = Cytotoxicity against human K562/A02 cells assessed as cell viability after 48 hrs by MTT assay; conditions: K562/A02, 48 h; outline: as §2
# [3] = (§3) Reversal of P-gp-mediated resistance to adriamycin in human K562/A02 cells assessed as reduction in adriamycin IC50 after 48 hrs by MTT assay; conditions: K562/A02, 48 h; outline: as §1
# K562/A02 [4] = assay: Reversal of P-gp-mediated resistance to adriamycin in human K562/A02 cells assessed as reduction in adriamycin IC50 at 0.31 uM after 48 hrs by MTT assay relative to control
# Outline: (§4)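 K562/A02 cells in RPMI 1640 with 10% FBS, grown 24 h. Cells exposed 48 h at 37 °C to graded ADM concentrations, with or without modulator at 0.078–2.5 μM. MTT added for 4 h, A570 read. Reversal fold = ADM IC50 without modulator / ADM IC50 with modulator. Three independent experiments, mean±SEM.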
# K562/A02 [5] = assay: as §3; outline: as §1
# K562/A02 [6] = assay: Reversal of P-gp-mediated resistance to adriamycin in human K562/A02 cells assessed as reduction in adriamycin IC50 at 2.5 uM after 48 hrs by MTT assay relative to control; outline: as §4
# K562/A02 [7] = assay: Inhibition of P-gp-mediated adriamycin efflux in human K562/A02 cells assessed as intracellular adriamycin accumulation at 5 uM preincubated for 60 mins followed by adriamycin addition measured after 90 mins by flow cytometry
# Outline: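 K562/A02 cells (ADM-induced, P-gp-overexpressing) seeded at 1.5×10^5/well; modulator or 0.1% DMSO vehicle pre-incubated 60 min, then 20 μM ADM added for 90 min; cells washed three times with PBS at 4°C; retained intracellular ADM read as mean fluorescence intensity by flow cytometry; means±SD of two independent experiments.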
# K562/A02 [8] = assay: Reversal of P-gp-mediated resistance to adriamycin in human K562/A02 cells assessed as reduction in adriamycin IC50 at 0.078 uM after 48 hrs by MTT assay relative to control; outline: as §4
# K562/A02 [9] = assay: Potency index, ratio of verapamil to compound for inhibition of P-gp-mediated adriamycin efflux in human K562/A02 cells assessed as intracellular adriamycin accumulation at 5 uM
# K562/A02 [10] = assay: Reversal of P-gp-mediated resistance to adriamycin in human K562/A02 cells assessed as reduction in adriamycin IC50 at 0.625 uM after 48 hrs by MTT assay relative to control; outline: as §4
# K562/A02 [11] = assay: Inhibition of P-gp-mediated adriamycin efflux in human K562/A02 cells assessed as increase in intracellular accumulation of adriamycin preincubated for 60 mins followed by adriamycin addition measured after 90 mins by flow cytometry
# Outline: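 K562/A02 cells seeded at 1.5×10^5 per well. Modulator (0.5, 2.5 or 5 μM) or 0.1% DMSO vehicle pre-incubated 60 min. ADM 20 μM then added for 90 min. Cells washed three times in PBS at 4 °C. Retained ADM read as mean fluorescence intensity by flow cytometry. Means±SD of two independent experiments.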
# K562/A02 [12] = assay: Reversal of P-gp-mediated resistance to adriamycin in human K562/A02 cells assessed as reduction in adriamycin IC50 at 1.25 uM after 48 hrs by MTT assay relative to control; outline: as §4
# K562/A02 [13] = assay: Reversal of P-gp-mediated resistance to adriamycin in human K562/A02 cells assessed as reduction in adriamycin IC50 at 0.156 uM after 48 hrs by MTT assay relative to control; outline: as §4
smiles,measurement,setting,value
COc1cc2c(cc1OC)CN(CCc1ccc(-n3cc(COc4ccccc4[N+](=O)[O-])nn3)cc1)CC2,fold change (FC),K562/A02 [1],7.4
same,IC50,K562,48.8 µM
same,IC50,[2],> 100 µM
COc1cc2c(cc1OC)CN(CCn1cc(COc3ccccc3OC)nn1)CC2,fold change (FC),K562/A02 [1],4.1
same,IC50,K562,> 100 µM
same,IC50,[2],> 100 µM
COc1cc2c(cc1OC)CN(CCn1cc(COc3ccc(C)c(C)c3)nn1)CC2,fold change (FC),K562/A02 [1],9.1
same,IC50,K562,> 100 µM
same,IC50,[2],> 100 µM
COc1cc2c(cc1OC)CN(CCc1ccc(-n3cc(COc4ccc(C(C)C)cc4)nn3)cc1)CC2,fold change (FC),K562/A02 [1],9.2
same,IC50,K562,> 100 µM
same,IC50,[2],> 100 µM
COc1cc2c(cc1OC)CN(CCc1ccc(-n3cc(COc4ccc5ccccc5c4)nn3)cc1)CC2,fold change (FC),K562/A02 [1],8.5
same,IC50,K562,> 100 µM
same,IC50,[2],> 100 µM
COc1cc2c(cc1OC)CN(CCn1cc(COc3ccc([N+](=O)[O-])cc3)nn1)CC2,fold change (FC),K562/A02 [1],3.1
same,IC50,K562,> 100 µM
same,IC50,[2],> 100 µM
COc1ccc(CCN(C)CCCC(C#N)(c2ccc(OC)c(OC)c2)C(C)C)cc1OC (stereo unspecified),IC50,K562,65.3 µM
COc1cc2c(cc1OC)CN(CCc1ccc(-n3cc(COc4cccc5cccnc45)nn3)cc1)CC2,fold change (FC),K562/A02 [1],10
same,IC50,K562,28 µM
same,IC50,[2],> 100 µM
COc1cc2c(cc1OC)CN(CCc1ccc(-n3cc(COc4ccc([N+](=O)[O-])cc4)nn3)cc1)CC2,fold change (FC),K562/A02 [1],5.4
same,IC50,K562,49.2 µM
same,IC50,[2],> 100 µM
COc1cc2c(cc1OC)CN(CCn1cc(COc3ccc(C)cc3C)nn1)CC2,fold change (FC),K562/A02 [1],4.6
same,IC50,K562,> 100 µM
same,IC50,[2],> 100 µM
COc1cc2c(cc1OC)CN(CCn1cc(COc3ccc4ccccc4c3)nn1)CC2,fold change (FC),K562/A02 [1],3.6
same,IC50,K562,> 100 µM
same,IC50,[2],> 100 µM
COc1cc2c(cc1OC)CN(CCn1cc(COc3ccc(C)cc3)nn1)CC2,fold change (FC),K562/A02 [1],6.2
same,IC50,K562,> 100 µM
same,IC50,[2],> 100 µM
COc1cc2c(cc1OC)CN(CCc1ccc(-n3cc(COc4cccc5ccccc45)nn3)cc1)CC2,fold change (FC),K562/A02 [1],21
same,IC50,K562,> 100 µM
same,IC50,[2],> 100 µM
COc1cc2c(cc1OC)CN(CCc1ccc(-n3cc(COc4ccccc4NC(=O)c4ccccc4)nn3)cc1)CC2,fold change (FC),K562/A02 [1],23
same,IC50,K562,> 100 µM
same,EC50,[3],0.484 µM
same,IC50,[2],> 100 µM
COc1cc2c(cc1OC)CN(CCn1cc(COc3ccc(C(C)C)cc3)nn1)CC2,fold change (FC),K562/A02 [1],7.7
same,IC50,K562,> 100 µM
same,IC50,[2],> 100 µM
COc1ccc(OCc2cn(CCN3CCc4cc(OC)c(OC)cc4C3)nn2)cc1,fold change (FC),K562/A02 [1],3.4
same,IC50,K562,> 100 µM
same,IC50,[2],> 100 µM
CCc1ccc(OCc2cn(CCN3CCc4cc(OC)c(OC)cc4C3)nn2)cc1,fold change (FC),K562/A02 [1],6.1
same,IC50,K562,> 100 µM
same,IC50,[2],> 100 µM
COc1cc2c(cc1OC)CN(CCc1ccc(-n3cc(COc4ccc(C)cc4)nn3)cc1)CC2,fold change (FC),K562/A02 [1],5.8
same,IC50,K562,> 100 µM
same,IC50,[2],> 100 µM
COc1cc2c(cc1OC)CN(CCn1cc(COc3ccc(F)cc3)nn1)CC2,fold change (FC),K562/A02 [1],2.7
same,IC50,K562,> 100 µM
same,IC50,[2],> 100 µM
COc1cc2c(cc1OC)CN(CCn1cc(COc3ccc(C(C)(C)C)cc3)nn1)CC2,fold change (FC),K562/A02 [1],20.4
same,IC50,K562,> 100 µM
same,IC50,[2],> 100 µM
COc1ccc(OCc2cn(-c3ccc(CCN4CCc5cc(OC)c(OC)cc5C4)cc3)nn2)cc1,fold change (FC),K562/A02 [1],3.5
same,IC50,K562,> 100 µM
same,IC50,[2],> 100 µM
CCc1ccc(OCc2cn(-c3ccc(CCN4CCc5cc(OC)c(OC)cc5C4)cc3)nn2)cc1,fold change (FC),K562/A02 [1],9.1
same,IC50,K562,> 100 µM
same,IC50,[2],> 100 µM
COc1cc2c(cc1OC)CN(CCc1ccc(-n3cc(COc4ccc(C(C)(C)C)cc4)nn3)cc1)CC2,fold change (FC),K562/A02 [1],9.3
same,IC50,K562,21.1 µM
same,IC50,[2],> 100 µM
COc1ccc(C(=O)Nc2ccccc2C(=O)Nc2ccc(CCN3CCc4cc(OC)c(OC)cc4C3)cc2)cc1OC,fold change (FC),K562/A02 [1],30.4
same,IC50,K562,19.6 µM
same,IC50,[2],50.1 µM
COc1cc2c(cc1OC)CN(CCn1cc(COc3ccccc3C(C)(C)C)nn1)CC2,fold change (FC),K562/A02 [1],9.6
same,IC50,K562,> 100 µM
same,IC50,[2],> 100 µM
COc1cc2c(cc1OC)CN(CCc1ccc(-n3cc(COc4ccccc4)nn3)cc1)CC2,fold change (FC),K562/A02 [1],31.4
same,fold change (FC),K562/A02 [4],7.2
same,IC50,K562,> 100 µM
same,EC50,[3],0.193 µM
same,Activity,K562/A02 [5],Dose-dependent effect
same,fold change (FC),K562/A02 [6],20.3
same,Flu intensity,K562/A02 [7],1280
same,IC50,[2],> 100 µM
same,fold change (FC),K562/A02 [8],1.6
same,Ratio,K562/A02 [9],1.5
same,fold change (FC),K562/A02 [10],11.3
same,inhibition,K562/A02 [11],Dose-dependent effect
same,fold change (FC),K562/A02 [12],16.9
same,fold change (FC),K562/A02 [13],2.2
COc1cc2c(cc1OC)CN(CCn1cc(COc3cccc4ccccc34)nn1)CC2,fold change (FC),K562/A02 [1],5.7
same,IC50,K562,> 100 µM
same,IC50,[2],> 100 µM
COc1cccc2c1C(=O)c1c(O)c3c(c(O)c1C2=O)C[C@@](O)(C(=O)CO)C[C@@H]3O[C@H]1C[C@H](N)[C@H](O)[C@H](C)O1 [DOXORUBICIN HYDROCHLORIDE],IC50,K562,6.23 µM
same,IC50,[2],38 µM
COc1cc2c(cc1OC)CN(CCc1ccc(-n3cc(COc4ccc(OC(F)(F)F)cc4)nn3)cc1)CC2,fold change (FC),K562/A02 [1],5.9
same,IC50,K562,37.4 µM
same,IC50,[2],> 100 µM
